Shown are actives, neighbours in structure and some others; about 7.9% of the full set was active somewhere.
HEK293 NFkB inh = inhibitors of PMA/ionomycin-induced NF-kB reporter, primary screen, antigen receptor NF-kB inhibitor project, cell-based, HEK-293 luciferase reporter, luminescence; HEK-293 NF-kB luciferase reporter; inhibition, % at 3 µM; 0.21% of 62,000 active; AID 465, 2006;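 active = inhibition above the mean of all tested compounds plus 3 SD, cut at about 40% in these data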;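 also: 0% = stimulated DMSO wells and 100% = 10 µM reference inhibitor 5653914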
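Signal: luciferase luminescence; Material: HEK-293 cells with stable firefly luciferase reporter driven by four HIV NF-kB elements; Probe or stimulus: PMA with ionomycin; Replication: tested once; Times: 1 h compound pretreatment, then 16 h stimulation at 37 °C, 5% CO2; Benchmarks: DMSO and 10 µM reference inhibitor; Evaluation: per-plate % inhibition versus controls.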
RORA act = activators of orphan receptor RORA, primary screen, cell-based, luminescence; Nuclear receptor ROR-alpha (Homo sapiens), P35398; CHO-K1 Gal4-RORA LBD luciferase reporter; percent increase over mock-subtracted basal signal; activation, % at 10 µM; 1.5% of 65,000 active; AID 560, 2006;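 active = activation above the mean of all tested compounds plus 3 SD, cut at about 49% in these data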;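 also: 0% = DMSO-treated RORA cells and 100% = added signal equal to DMSO minus mock-transfected cells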
SF-1 act = activators of human SF-1, primary screen, cell-based, CHO-K1, Gal4-SF-1 LBD, luciferase luminescence | Steroidogenic factor 1 (Homo sapiens), Q13285 | CHO-K1 Gal4-SF-1 LBD luciferase reporter; % increase over DMSO SF-1-specific signal | 1.9% of 65,000 active | AID 522, 2006 | activation, % at 10 µM;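 active = activation above the mean activation of all tested compounds plus 3 SD, cut at about 50% in these data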
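Compound – one dose, 10 µM compound, 1% DMSO · Test system – transient Gal4-SF-1 LBD reporter, CHO-K1 · Input – 4,000 cells in each well · Read-out basis – percent activation relative to DMSO median and mock-transfected background · Replicates – single measurement per compound · Technique – steady-glow luciferase luminescence, read after 15 min reagent incubation · Timing – 20 h compound treatment, 37 °C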
D1 mod = D1 CRE-luciferase signal change, two-sided – cell-based, HEK293 D1, dopamine EC30, D1 allosteric modulator project, primary screen | D(1A) dopamine receptor (Homo sapiens), P21728 | dopamine EC30 potentiation; actives deviate in either direction | B-score at 10 µM | 5.9% of 58,000 active;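 active = luminescence count or its row- and column-corrected plate score outside the 99.7% band of the plate's sample wells, on either side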
JNK3 inh = JNK3 kinase activity inhibitors, primary screen, biochemical, human, purified enzyme. HTS. AID 746, 2007. 0.61% of 60,000 active. inhibition, % at 8 µM. Mitogen-activated protein kinase 10 (Homo sapiens), P53779; in the data active = inhibition above about 17%;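 also: 0% = DMSO and 100% = reference inhibitor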
Target sequence (P53779 whole entry, looked up): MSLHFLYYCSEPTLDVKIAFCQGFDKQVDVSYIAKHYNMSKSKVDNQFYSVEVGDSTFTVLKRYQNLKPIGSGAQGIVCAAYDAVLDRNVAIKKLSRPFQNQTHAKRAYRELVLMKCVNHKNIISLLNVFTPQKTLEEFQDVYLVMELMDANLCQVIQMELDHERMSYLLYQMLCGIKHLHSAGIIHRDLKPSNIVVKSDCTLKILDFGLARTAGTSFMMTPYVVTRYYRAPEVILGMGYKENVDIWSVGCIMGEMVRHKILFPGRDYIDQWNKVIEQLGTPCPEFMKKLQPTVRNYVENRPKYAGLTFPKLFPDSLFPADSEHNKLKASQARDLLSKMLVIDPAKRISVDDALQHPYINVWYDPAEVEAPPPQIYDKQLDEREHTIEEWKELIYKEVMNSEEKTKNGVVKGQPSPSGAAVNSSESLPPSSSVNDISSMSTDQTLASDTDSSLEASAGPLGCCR
D1 mod confirm = D1 receptor positive allosteric modulators, retest, confirmation, cell-based, HEK293 D1, CRE-luciferase, duplicate; shares compounds with D1 mod; dopamine EC30 potentiation; stronger effect = higher value; luminescence at 10 µM; 88% of 2,200 active; AID 642, 2007;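 active = luminescence in either of two replicates above the same-plate mean plus 3 SD of the low-dose dopamine control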
D1 ag no DA = D1 receptor agonism without dopamine, confirmation, mechanism study for D1 allosteric modulator project, cell-based, HEK293 D1, CRE-luciferase, secondary assay 1; luminescence, no dopamine; stronger effect = higher value; luminescence at 10 µM; shares compounds with D1 mod; 0.8% of 1,900 active; AID 646, 2007; in the data active = luminescence above about 3900
Isoprot counter = alters isoproterenol CRE-luciferase response in HEK293 cells; HEK293 D1 CRE-luciferase, isoproterenol EC30 counter-screen; shares compounds with D1 mod; calls only at 10 µM; 63% of 2,200 active;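 active = luminescence in either replicate above plate mean of wells with a partly effective reference agonist dose plus 3 SD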;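 also: isoproterenol raises cAMP through native beta-adrenoceptor Gs so signal bypasses D1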
Starred values were filed as active, the others as inactive; i = inactive; nt = no result given; + = active, no number.

SMILES | HEK293 NFkB inh | RORA act | SF-1 act | D1 mod | JNK3 inh | D1 mod confirm | D1 ag no DA | Isoprot counter
CCOc1nc(-c2ccncc2)nc2ccccc12 | nt | 0.0 | 2.1 | 13.3* | 3.3 | 14136* | 1720 | +
CCOC(=O)C(C)Sc1nc(-c2cccs2)ccc1C#N (stereo not given) | nt | 7.8 | 30.1 | nt | 0.3 | nt | nt | nt
CSc1nc(-c2ccco2)nn1S(=O)(=O)c1ccc(C)cc1 | 8.2 | -1.3 | 11.5 | 6.54* | 7.6 | 11872* | nt | +
CC(C)Oc1ccc(C(=O)N(CN2CCCC2=O)c2ccc(F)cc2)cc1 | -2.4 | -6.7 | 2.8 | 4.45* | 2.1 | 7800 | 1532 | i
CCCCOC(=O)c1[nH]c2c(c1C)C(=O)CC(c1cc(OC)c(OC)c(OC)c1)C2 (stereo not given) | 27.1 | -63.6 | -54.0 | -3.41* | -6.6 | nt | nt | nt
Brc1ccc(-c2nnc3ccc(N4CCN(c5ccccc5)CC4)nn23)cc1 | -3.2 | 18.4 | 4.7 | 0.247 | 2.1 | nt | nt | nt
CCCSc1oc(-c2ccco2)nc1S(=O)(=O)c1ccccc1 | 10.0 | -8.2 | -7.0 | 17.1* | 0.5 | 14944* | 1692 | +
N#Cc1c(-c2cccnc2)c2c([nH]c1=S)CCCC2 | 14.2 | 5.8 | -0.8 | 0.627 | -0.6 | nt | nt | nt
COc1ccc(C(=O)OCC(=O)NCc2ccco2)cc1OC | 9.1 | -17.5 | -0.7 | 1.11 | -7.7 | nt | nt | nt
CCOCCCn1c(=NC(=O)c2cccnc2)c(C(=O)OCC)cc2c(=O)n3ccccc3nc21 | 16.8 | 29.9 | 8.8 | 3.28* | 4.3 | 10440* | 1560 | +
O=C(CCSc1nc(-c2ccco2)cc(C(F)(F)F)n1)Nc1ccc2c(c1)OCO2 | 14.8 | 15.7 | -2.4 | -0.204 | -2.9 | nt | nt | nt
Clc1ccc(OCc2nnc3n2N=C(c2ccc4c(c2)OCCO4)CS3)c(Cl)c1 | -2.8 | -1.7 | -34.8 | 3.97* | -4.2 | 9040* | 1568 | +
C/C=C/CSc1nc2c(c(=O)[nH]c(=O)n2C)n1CCC | 9.4 | 13.9 | 6.8 | 14.1* | 0.2 | 14660* | 1456 | +
CCCCCCn1c(N2CCN(c3cccc(Cl)c3)CC2)nc2c1c(=O)[nH]c(=O)n2C | 20.8 | -20.6 | -8.6 | 2.12 | -4.7 | nt | nt | nt
Cn1c(=O)[nH]c(=O)c2c1nc(N1CCCC1)n2CCCSc1nc2ccccc2o1 | 18.9 | -3.1 | 15.8 | 5.29* | nt | 17352* | 2232 | +
CCC(C)(C)NC(=O)C(c1cccc(OC)c1)N(C(=O)c1ccn[nH]1)c1cccc(OC)c1 (stereo not given) | 10.1 | -1.6 | -7.5 | -1.65 | -0.4 | nt | nt | nt
O=C(O)CS(=O)(=O)CC(=O)O | 12.4 | 1.4 | 16.7 | nt | -1.1 | nt | nt | nt
COC(=O)CNc1nc(-c2ccncc2)nc2ccccc12 | 1.9 | 2.9 | -10.0 | 2.11 | -2.6 | nt | nt | nt
CCOc1ccc(-c2[nH]ncc2Oc2ccccc2OC)c(O)c1 | 6.5 | -15.8 | 5.0 | -0.823 | -5.7 | nt | nt | nt
CCc1c(C)nc(N)n2c(SCC(=O)N3CCN(c4ccccc4F)CC3)nnc12 | 5.4 | -3.3 | -3.7 | -0.0279 | -5.1 | nt | nt | nt
CC1(C)CC(=O)C(CCC(=O)c2ccccc2)C(C)(C)N1 (stereo not given) | 15.6 | 18.4 | 12.1 | 4.67* | 0.6 | 4348 | 1672 | i
